According to ChEMBL document CHEMBL2086304, “Synthesis and in vitro antimycobacterial and isocitrate lyase inhibition properties of novel 2-methoxy-2'-hydroxybenzanilides, their thioxo analogues and benzoxazoles” (Eur J Med Chem, 2012):
In brackets after ≈: the same amount, converted by molar mass.

How the values were obtained:
[1] = biological target: T1, Isocitrate lyase (Mycobacterium tuberculosis) (UniProt P9WKK7); experiment: Inhibition of Mycobacterium tuberculosis H37Rv isocitrate lyase expressed in Escherichia coli HB101 at 10 umol/L
T1 sequence (whole entry): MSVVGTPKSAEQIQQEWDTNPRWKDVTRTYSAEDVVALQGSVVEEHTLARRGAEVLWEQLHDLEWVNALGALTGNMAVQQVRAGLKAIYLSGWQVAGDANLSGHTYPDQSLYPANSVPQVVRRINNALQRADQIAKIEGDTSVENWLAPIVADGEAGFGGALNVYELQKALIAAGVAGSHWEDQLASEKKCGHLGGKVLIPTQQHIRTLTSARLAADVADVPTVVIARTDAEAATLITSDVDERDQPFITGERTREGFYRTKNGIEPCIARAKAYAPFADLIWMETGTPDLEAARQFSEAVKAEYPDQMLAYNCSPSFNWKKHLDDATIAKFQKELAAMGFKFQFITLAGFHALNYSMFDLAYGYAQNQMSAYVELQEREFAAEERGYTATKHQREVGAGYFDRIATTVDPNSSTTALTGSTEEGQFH
Procedure, shortened: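 Isocitrate lyase assayed per Dixon–Kornberg in 96-well format. Buffer: 50 mmol/L KH2PO4, 4 mmol/L MgCl2, 4 mmol/L phenylhydrazine, 12 mmol/L cysteine, pH 7.0. Glyoxylate phenylhydrazone read at 324 nm. Compounds added in DMSO, with DMSO-alone inhibition subtracted.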

Mycobacterium avium [2] = experiment: Antimycobacterial activity against isoniazid resistance Mycobacterium avium 330/88 after 21 days by micromethod; format: functional; settings: 330/88, 504 h
Procedure, shortened: (§1)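 Inocula: M. tuberculosis My 331/88 at 10^-3 dilution, M. avium My 330/88 at 10^-5, M. kansasii My 235/80 and clinical isolate 6509/96 at 10^-4. Compounds added in DMSO at 1000 down to 0.5 (twofold series). Read at 14 and 21 days, plus 7 days for M. kansasii. MIC taken as lowest concentration inhibiting growth.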

[3] = Selectivity index, ratio of IC50 for human HepG2 cells to MIC for Mycobacterium tuberculosis 331/88 after 14 days; format: functional
Procedure, shortened: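 Cytotoxicity in Hep G2 cells (passage 12), 10,000 cells/well, in MEM with 10% FBS, 1% glutamine and 1% nonessential amino acids. Cells preincubated 24 h, 37 °C, 5% CO2. Compounds in DMSO at eight concentrations in quadruplicate, 24 h. MTS-type reagent added for 1.5 h, A490 read, IC50 taken at 50% viability. SI = this IC50 over the 14-day M. tuberculosis MIC.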

Mycobacterium avium [4] = experiment: Antimycobacterial activity against isoniazid resistance Mycobacterium avium 330/88 after 14 days by micromethod; format: functional; settings: 330/88, 336 h; procedure, shortened: as §1
HepG2 = experiment: Cytotoxicity against human HepG2 cells after 24 hrs by CellTiter-96 cell viability assay; format: functional, cell-based; settings: HepG2, 24 h
Procedure, shortened: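 Hep G2 human hepatic cells (passage 12), 10,000 per well, grown 24 h at 37 °C, 5% CO2 in MEM with 1% glutamine, 10% FBS and 1% nonessential amino acids. Compounds in DMSO at eight increasing concentrations, quadruplicate, 24 h at 37 °C. Kit reagent added, 1.5 h at 37 °C, absorbance 490 nm. IC50 is the concentration reducing viability to 50% of control.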

[5] = tested on: Mycobacterium tuberculosis; experiment: Antimycobacterial activity against Mycobacterium tuberculosis 331/88 after 21 days by micromethod; format: functional; settings: 331/88, 504 h; procedure, shortened: as §1
Mycobacterium kansasii [6] = experiment: Antimycobacterial activity against Mycobacterium kansasii 6509/96 clinical isolate after 21 days by micromethod; format: functional; settings: 6509/96, 504 h; procedure, shortened: as §1
Mycobacterium kansasii [7] = experiment: Antimycobacterial activity against Mycobacterium kansasii 6509/96 clinical isolate after 14 days by micromethod; format: functional; settings: 6509/96, 336 h; procedure, shortened: as §1
Mycobacterium kansasii [8] = experiment: Antimycobacterial activity against isoniazid resistance Mycobacterium kansasii 225/80 after 21 days by micromethod; format: functional; settings: 225/80, 504 h
Mycobacterium kansasii [9] = experiment: Antimycobacterial activity against Mycobacterium kansasii 6509/96 clinical isolate after 7 days by micromethod; format: functional; settings: 6509/96, 168 h; procedure, shortened: as §1
Mycobacterium kansasii [10] = experiment: Antimycobacterial activity against isoniazid resistance Mycobacterium kansasii 225/80 after 7 days by micromethod; format: functional; settings: 225/80, 168 h
[11] = tested on: Mycobacterium tuberculosis; experiment: Antimycobacterial activity against Mycobacterium tuberculosis 331/88 after 14 days by micromethod; format: functional; settings: 331/88, 336 h; procedure, shortened: as §1
Mycobacterium kansasii [12] = experiment: Antimycobacterial activity against isoniazid resistance Mycobacterium kansasii 225/80 after 14 days by micromethod; format: functional; settings: 225/80, 336 h

| Structure (SMILES) | inhibition [1] [%] | MIC (Mycobacterium avium [2]) [µM] | Selectivity Index [3] | MIC (Mycobacterium avium [4]) [µM] | IC50 (HepG2) [µM] | MIC [5] [µM] | MIC (Mycobacterium kansasii [6]) [µM] | MIC (Mycobacterium kansasii [7]) [µM] | MIC (Mycobacterium kansasii [8]) [µM] | MIC (Mycobacterium kansasii [9]) [µM] | MIC (Mycobacterium kansasii [10]) [µM] | MIC [11] [µM] | MIC (Mycobacterium kansasii [12]) [µM] |
| --- | --- | --- | --- | --- | --- | --- | --- | --- | --- | --- | --- | --- | --- |
| COc1cc(Cl)ccc1C(=S)Nc1ccc(Br)cc1O | 10 | 32 (≈ 11.9 µg/mL) | 0.24 | 32 (≈ 11.9 µg/mL) | 3.88 | 32 (≈ 11.9 µg/mL) | 32 (≈ 11.9 µg/mL) | 32 (≈ 11.9 µg/mL) | 62.5 (≈ 23.3 µg/mL) | 16 (≈ 5.96 µg/mL) | 16 (≈ 5.96 µg/mL) | 16 (≈ 5.96 µg/mL) | 32 (≈ 11.9 µg/mL) |
| COc1ccc(Cl)cc1C(=O)Nc1cc(Br)ccc1O | 0 | 62.5 (≈ 22.3 µg/mL) | 0.51 | 62.5 (≈ 22.3 µg/mL) | 4.09 | 8 (≈ 2.85 µg/mL) | 8 (≈ 2.85 µg/mL) | 8 (≈ 2.85 µg/mL) | 8 (≈ 2.85 µg/mL) | 4 (≈ 1.43 µg/mL) | 4 (≈ 1.43 µg/mL) | 8 (≈ 2.85 µg/mL) | 8 (≈ 2.85 µg/mL) |
